Test results: ChEMBL document CHEMBL1145271 (Bioorg Med Chem Lett, 2005)

molecular target: T1, Kappa-type opioid receptor (Homo sapiens, UniProt P41145); experiment: Effective concentration for activation of human Opioid receptor kappa 1 expressed in chinese hamster ovary cells to enhance [35S]GTP-gamma-S, binding; format: functional, cell-based
Method in brief: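 EC50 for human κ-opioid receptor activation, read as enhancement of [35S]GTPγS binding. Mean of at least three independent experiments, each run in duplicate.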

T1 sequence (P41145 whole entry): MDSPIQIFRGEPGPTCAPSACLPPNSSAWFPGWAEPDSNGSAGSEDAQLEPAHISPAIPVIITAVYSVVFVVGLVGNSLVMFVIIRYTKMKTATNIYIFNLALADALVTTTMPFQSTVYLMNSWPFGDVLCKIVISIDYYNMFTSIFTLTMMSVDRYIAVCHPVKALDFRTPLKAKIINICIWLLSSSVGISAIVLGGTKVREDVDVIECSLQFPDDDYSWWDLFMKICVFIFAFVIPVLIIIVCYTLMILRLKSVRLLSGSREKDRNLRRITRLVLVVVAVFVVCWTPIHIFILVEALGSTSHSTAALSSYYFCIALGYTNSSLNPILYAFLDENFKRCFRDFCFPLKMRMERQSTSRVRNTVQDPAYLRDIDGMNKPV

Q: `COC(=O)[C@@H]1C[C@H](OC)C(=O)[C@H]2[C@@]1(C)CC[C@H]1C(=O)O[C@H](c3ccoc3)C[C@]21C` was tested. Which EC50 did it give?
A: 389 nM

Q: `CCNC(=O)O[C@H]1C[C@@H](C(=O)OC)[C@]2(C)CC[C@H]3C(=O)O[C@H](c4ccoc4)C[C@]3(C)[C@H]2C1=O` was tested. Which EC50 did it give?
A: > 1000 nM

Q: With `CCCCO[C@H]1C[C@@H](C(=O)OC)[C@]2(C)CCC3C(=O)O[C@H](c4ccoc4)C[C@]3(C)[C@H]2C1=O` (stereo partly drawn) as the molecule, how does the EC50 read?
A: 104 nM

Q: For `COC(=O)[C@@H]1C[C@H](OCc2ccccc2)C(=O)[C@H]2[C@@]1(C)CCC1C(=O)O[C@H](c3ccoc3)C[C@@]12C` (stereo partly drawn), which EC50 is on record?
A: 161 nM

Q: How did the EC50 turn out when `CNC(=O)O[C@H]1C[C@@H](C(=O)OC)[C@]2(C)CC[C@H]3C(=O)O[C@H](c4ccoc4)C[C@]3(C)[C@H]2C1=O` was run?
A: 201 nM

Q: Which EC50 does the source give for `CCN[C@@H]1C[C@@H](C(=O)OC)[C@]2(C)CC[C@H]3C(=O)O[C@H](c4ccoc4)C[C@]3(C)[C@H]2C1=O` here?
A: 68.9 nM

Q: For `CCCO[C@H]1C[C@@H](C(=O)OC)[C@]2(C)CC[C@H]3C(=O)O[C@H](c4ccoc4)C[C@]3(C)[C@H]2C1=O` [SALVINORIN A PROPYL ETHER], which EC50 is on record?
A: 67.4 nM

Q: Which EC50 does the source give for `COC(=O)[C@@H]1C[C@H](OC(N)=O)C(=O)[C@H]2[C@@]1(C)CC[C@H]1C(=O)O[C@H](c3ccoc3)C[C@]21C` here?
A: 6.2 nM

Q: For `CCCC(=O)O[C@H]1C[C@@H](C(=O)OC)[C@]2(C)CC[C@H]3C(=O)O[C@H](c4ccoc4)C[C@]3(C)[C@H]2C1=O`, which EC50 is on record?
A: 9.9 nM

Q: For `CCC(=O)O[C@H]1C[C@@H](C(=O)OC)[C@]2(C)CC[C@H]3C(=O)O[C@H](c4ccoc4)C[C@]3(C)[C@H]2C1=O`, which EC50 is on record?
A: 20.4 nM

Q: Which EC50 does the source give for `COC(=O)[C@@H]1C[C@@H](N(C)C)C(=O)[C@H]2[C@@]1(C)CC[C@H]1C(=O)O[C@H](c3ccoc3)C[C@]21C` here?
A: 343 nM

Q: How did the EC50 turn out when `C=CCO[C@H]1C[C@@H](C(=O)OC)[C@]2(C)CCC3C(=O)O[C@H](c4ccoc4)C[C@]3(C)[C@H]2C1=O` (stereo partly drawn) was run?
A: 145 nM

molecular target: T1, Kappa-type opioid receptor; experiment: Activation of human Opioid receptor kappa 1 expressed in chinese hamster ovary cells to enhance [35S]GTP-gamma-S, binding compared to U50,488H; format: functional, cell-based
Method in brief: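 Agonist efficacy at human κ-opioid receptor, read as enhancement of [35S]GTPγS binding and expressed as % of the maximal response to U50,488H. Mean of at least three independent experiments, each run in duplicate.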

Q: How did the Efficacy turn out when `COC(=O)[C@@H]1C[C@H](OC)C(=O)[C@H]2[C@@]1(C)CC[C@H]1C(=O)O[C@H](c3ccoc3)C[C@]21C` was run?
A: 98%

Q: `CNC(=O)O[C@H]1C[C@@H](C(=O)OC)[C@]2(C)CC[C@H]3C(=O)O[C@H](c4ccoc4)C[C@]3(C)[C@H]2C1=O` was tested. Which Efficacy did it give?
A: 81%

Q: How did the Efficacy turn out when `CCCO[C@H]1C[C@@H](C(=O)OC)[C@]2(C)CC[C@H]3C(=O)O[C@H](c4ccoc4)C[C@]3(C)[C@H]2C1=O` [SALVINORIN A PROPYL ETHER] was run?
A: 100%

Q: `CCO[C@H]1C[C@@H](C(=O)OC)[C@]2(C)CC[C@H]3C(=O)O[C@H](c4ccoc4)C[C@]3(C)[C@H]2C1=O` was tested. Which Efficacy did it give?
A: 103%

Q: With `COC(=O)[C@@H]1C[C@H](O)C(=O)[C@H]2[C@@]1(C)CC[C@H]1C(=O)O[C@H](c3ccoc3)C[C@]21C` as the molecule, how does the Efficacy read?
A: 98%

Q: How did the Efficacy turn out when `COC(=O)[C@@H]1C[C@H](OC(N)=O)C(=O)[C@H]2[C@@]1(C)CC[C@H]1C(=O)O[C@H](c3ccoc3)C[C@]21C` was run?
A: 99%

Q: Which Efficacy does the source give for `CCCC(=O)O[C@H]1C[C@@H](C(=O)OC)[C@]2(C)CC[C@H]3C(=O)O[C@H](c4ccoc4)C[C@]3(C)[C@H]2C1=O` here?
A: 97%

Q: For `CCC(=O)O[C@H]1C[C@@H](C(=O)OC)[C@]2(C)CC[C@H]3C(=O)O[C@H](c4ccoc4)C[C@]3(C)[C@H]2C1=O`, which Efficacy is on record?
A: 94%

Q: For `COC(=O)[C@@H]1C[C@@H](N(C)C)C(=O)[C@H]2[C@@]1(C)CC[C@H]1C(=O)O[C@H](c3ccoc3)C[C@]21C`, which Efficacy is on record?
A: 105%

Q: For `C=CCO[C@H]1C[C@@H](C(=O)OC)[C@]2(C)CCC3C(=O)O[C@H](c4ccoc4)C[C@]3(C)[C@H]2C1=O` (stereo partly drawn), which Efficacy is on record?
A: 106%

molecular target: T1, Kappa-type opioid receptor; experiment: Inhibition of [3H]diprenorphine binding to human Opioid receptor kappa 1 expressed in chinese hamster ovary cells; format: cell-based, CHO
Method in brief: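 Ki from inhibition of [3H]diprenorphine binding to human κ-opioid receptor. Mean of at least three independent experiments, each run in duplicate.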

Q: How did the Ki turn out when `COC(=O)[C@@H]1C[C@H](OC(=O)CNC(C)=O)C(=O)[C@H]2[C@@]1(C)CC[C@H]1C(=O)O[C@H](c3ccoc3)C[C@]21C` was run?
A: > 10000 nM

Q: For `COC(=O)[C@@H]1C[C@H](OC(=O)CN(C)C)C(=O)[C@H]2[C@@]1(C)CC[C@H]1C(=O)O[C@H](c3ccoc3)C[C@]21C`, which Ki is on record?
A: > 10000 nM

Q: With `COC(=O)[C@@H]1C[C@H](OC)C(=O)[C@H]2[C@@]1(C)CC[C@H]1C(=O)O[C@H](c3ccoc3)C[C@]21C` as the molecule, how does the Ki read?
A: 220 nM

Q: Which Ki does the source give for `CCNC(=O)O[C@H]1C[C@@H](C(=O)OC)[C@]2(C)CC[C@H]3C(=O)O[C@H](c4ccoc4)C[C@]3(C)[C@H]2C1=O` here?
A: 462 nM

Q: `CCCCO[C@H]1C[C@@H](C(=O)OC)[C@]2(C)CCC3C(=O)O[C@H](c4ccoc4)C[C@]3(C)[C@H]2C1=O` (stereo partly drawn) was tested. Which Ki did it give?
A: 35.8 nM

Q: How did the Ki turn out when `COC(=O)[C@@H]1C[C@H](OCc2ccccc2)C(=O)[C@H]2[C@@]1(C)CCC1C(=O)O[C@H](c3ccoc3)C[C@@]12C` (stereo partly drawn) was run?
A: 75.7 nM

Q: Which Ki does the source give for `CNC(=O)O[C@H]1C[C@@H](C(=O)OC)[C@]2(C)CC[C@H]3C(=O)O[C@H](c4ccoc4)C[C@]3(C)[C@H]2C1=O` here?
A: 83 nM

Q: How did the Ki turn out when `CCN[C@@H]1C[C@@H](C(=O)OC)[C@]2(C)CC[C@H]3C(=O)O[C@H](c4ccoc4)C[C@]3(C)[C@H]2C1=O` was run?
A: 28.9 nM

Q: `COC(=O)[C@@H]1C[C@H](OC(=O)[C@H](C)N)C(=O)[C@H]2[C@@]1(C)CC[C@H]1C(=O)O[C@H](c3ccoc3)C[C@]21C` was tested. Which Ki did it give?
A: > 10000 nM

Q: How did the Ki turn out when `CCCO[C@H]1C[C@@H](C(=O)OC)[C@]2(C)CC[C@H]3C(=O)O[C@H](c4ccoc4)C[C@]3(C)[C@H]2C1=O` [SALVINORIN A PROPYL ETHER] was run?
A: 28.7 nM

Q: Which Ki does the source give for `CN[C@@H]1C[C@@H](C(=O)OC)[C@]2(C)CC[C@H]3C(=O)O[C@H](c4ccoc4)C[C@]3(C)[C@H]2C1=O` here?
A: > 10000 nM

Q: Which Ki does the source give for `COC(=O)[C@@H]1C[C@H](OC(N)=O)C(=O)[C@H]2[C@@]1(C)CC[C@H]1C(=O)O[C@H](c3ccoc3)C[C@]21C` here?
A: 3.2 nM

Q: For `CCCC(=O)O[C@H]1C[C@@H](C(=O)OC)[C@]2(C)CC[C@H]3C(=O)O[C@H](c4ccoc4)C[C@]3(C)[C@H]2C1=O`, which Ki is on record?
A: 4.9 nM

Q: How did the Ki turn out when `CCC(=O)O[C@H]1C[C@@H](C(=O)OC)[C@]2(C)CC[C@H]3C(=O)O[C@H](c4ccoc4)C[C@]3(C)[C@H]2C1=O` was run?
A: 7.2 nM

Q: With `COC(=O)[C@@H]1C[C@@H](N(C)C)C(=O)[C@H]2[C@@]1(C)CC[C@H]1C(=O)O[C@H](c3ccoc3)C[C@]21C` as the molecule, how does the Ki read?
A: 90.9 nM

Q: Which Ki does the source give for `C=CCO[C@H]1C[C@@H](C(=O)OC)[C@]2(C)CCC3C(=O)O[C@H](c4ccoc4)C[C@]3(C)[C@H]2C1=O` (stereo partly drawn) here?
A: 60.1 nM
